Insulin prom act: TRM-6 insulin promoter activation | TRM-6 cells, insulin promoter eGFP reporter, imaging; plate-scaled: unstimulated 0, stimulated control 100 | activation, % at 2 µM | actives 0.81% (n = 130,000) | AID 1296;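 active means activation at 2 µM above a set limit, confirmed on inspection of the cell images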;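 further: share of cells whose green reporter signal exceeds an intensity cutoff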
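Test system: human fetal islet-derived TRM-6 cells with tamoxifen-inducible insulin promoter–eGFP reporter. Compound dosing: 2 µM final, single concentration. Incubation: tamoxifen pre-incubation 15 h overnight, then compound exposure 48 h at 37 °C. Signal: fixed-cell fluorescence microscopy, eGFP plus Hoechst.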
The depositor's hits bear a star. Shown is part of a subset that was picked to be rich in hits.

Screening CCC(C)/C(C)=N/NC(=O)c1ccc(CSc2nc3ccccc3s2)cc1 (centres undefined) returned Insulin prom act -100.
`CN1CCN(C(=O)CSc2ccc(C(F)(F)F)cc2[N+](=O)[O-])CC1` gave Insulin prom act 7.
Cc1cc(C)c(OCCN2C(=O)NC(C)(C)C2=O)c(Cl)c1 was read as Insulin prom act 8.
Screening CCOC(=O)N1CCN(CC(O)COc2ccc(C)cc2C(C)(C)C)CC1 (centres undefined) returned Insulin prom act -7.
`CCOC(=O)c1sc2nc(-c3cccnc3)ccc2c1N` gave Insulin prom act -71.
`CC(=O)Nc1ccc(NC(=O)CN(c2cccc([N+](=O)[O-])c2)S(C)(=O)=O)cc1` gave Insulin prom act 6.
For O=C(NC1CCCc2ccccc21)C1CCN(S(=O)(=O)c2cnc[nH]2)CC1 (centres undefined) the results were Insulin prom act 156.
`O=C(Cc1ccccc1)N/N=C/c1ccc(-c2ccc([N+](=O)[O-])cc2)o1` gave Insulin prom act 0.
Screening N=c1c2c(-c3ccccc3)c(-c3ccccc3)n(Cc3ccco3)c2ncn1CCO returned Insulin prom act 327.
COc1cc(C2C3CN(C)CC=C3C(C#N)=C(N)C2(C#N)C#N)ccc1OC(C)C (centres undefined) was read as Insulin prom act 257*.
For COc1ccc(C(C(=O)Nc2ccc(C(C)C)cc2)N(Cc2ccco2)C(=O)CC2NC(=O)NC2=O)cc1 (centres undefined) the results were Insulin prom act 0.
Cc1sc2ncnc(SCC(=O)N(C)C3CCS(=O)(=O)C3)c2c1C (centres undefined) was read as Insulin prom act 0.
CS(=O)(=O)N(CC(=O)NCCSCc1ccccc1)c1ccc2c(c1)OCO2 was read as Insulin prom act 204*.
Screening O=C1NN(c2ccc(F)cc2)C(=O)/C1=C\C=C\c1ccco1 returned Insulin prom act 3.
For CN(Cc1cn(C)c2ccccc12)C(=S)Nc1cc(F)cc(F)c1 the results were Insulin prom act -8.
Screening CC1CN(C(=S)NC(=O)c2ccco2)CC(C)O1 (centres undefined) returned Insulin prom act -3.
For COC(=O)c1[nH]c2ccc(C)cc2c1NC(=O)Nc1ccccc1OC the results were Insulin prom act 0.
For O=C(CON=C1c2ccccc2-c2ccccc21)NC12CC3CC(CC(C3)C1)C2 the results were Insulin prom act 0.
Cc1nn2c(-c3ccccc3)nnc2c2ccccc12 was read as Insulin prom act 450*.
Screening O=C(Oc1c(CN2CCOCC2)cc(Cl)c2cccnc12)c1ccccc1 returned Insulin prom act 9.
For COc1ccc(C(=O)Sc2nncc3ccccc23)cc1 the results were Insulin prom act 0.
Screening FC(F)(F)c1cccc(NC(=S)NCC2COc3ccccc3O2)c1 (centres undefined) returned Insulin prom act 3.
For CCCCN1C(=O)C2(NNc3ccccc3O2)c2ccccc21 (centres undefined) the results were Insulin prom act 170*.
Screening O=C(/C=C/c1ccc2c(c1)OCO2)NCCSCc1c(Cl)cccc1Cl returned Insulin prom act 7.
Screening Cc1nn(-c2ccccc2)c(Cl)c1CN(C(=O)CCl)c1ccc(Cl)cc1 returned Insulin prom act -100.
Screening CCOc1ccccc1C(=O)N(Cc1cccs1)C1CCS(=O)(=O)C1 (centres undefined) returned Insulin prom act 8.
For Cc1noc(C)c1CSc1nc2ccccc2s1 the results were Insulin prom act 3.
Screening Cc1csc(Sc2ccc(S(=O)(=O)N3CCCC3)cn2)n1 returned Insulin prom act -8.
For O=c1oc2ccccc2cc1-c1ccc(O)cc1O the results were Insulin prom act -7.
For COc1ccc(/C=N/OCC(=O)N(Cc2ccc(OC)cc2)c2ccccc2C(=O)O)cc1 the results were Insulin prom act -7.
`Cc1ccnc(NC(=O)C2CCN(S(=O)(=O)c3cccc4nsnc34)CC2)c1` gave Insulin prom act 125*.
`C=CCNC(=S)/C(=C(/[O-])c1ccccc1Br)[n+]1ccccc1` gave Insulin prom act 0.
Cc1cccc(N2CCN(C(=O)CCCn3c(=S)[nH]c4cc5c(cc4c3=O)OCO5)CC2)c1C was read as Insulin prom act 0.
For O=C(NCc1ccncc1)c1cc(C(=O)C2CC2)c[nH]1 the results were Insulin prom act 7.
`COc1ccc(CN2C(=O)c3cccnc3C2Nc2cc(Cl)c(OC)cc2OC)cc1` (centres undefined) gave Insulin prom act 136*.
For CC1CCc2c(nc3ncnn3c2NCCN(C)C)C1 (centres undefined) the results were Insulin prom act 0.
O=C(Oc1ccc2cc(Br)ccc2c1)c1cccnc1 was read as Insulin prom act -3.
COCCNC(=S)NC(=O)c1ccc(C(C)(C)C)cc1 was read as Insulin prom act -6.
CC(C)C(NS(=O)(=O)c1cccs1)C(=O)NCCN1CCN(c2ccccc2)CC1 (centres undefined) was read as Insulin prom act -6.
`OC(COc1cccc(OCC(O)CN2CCOCC2)c1)CN1CCOCC1` (centres undefined) gave Insulin prom act 50.
Screening COc1ccc(Cn2c(-c3ccc(OC)cc3)nc3ccccc32)cc1 returned Insulin prom act 9.
Cc1ccccc1-n1c(C)nnc1SCc1cc(=O)oc2ccc3ccccc3c12 was read as Insulin prom act 7.
For COc1cc(/C=N/Nc2nc(C)cc(=O)[nH]2)ccc1OC(=O)c1cccnc1 the results were Insulin prom act -7.
For COC(=O)Nc1nn(-c2ccc(OC)cc2)c(=O)c(C#N)c1C the results were Insulin prom act 287*.
Screening O=C1NCCN1Cc1cccc(Cl)c1 returned Insulin prom act 0.
O=C(NC(=S)Nc1ccc(S(=O)(=O)Nc2nccs2)cc1)c1cccc(F)c1 was read as Insulin prom act -74.
Screening Cc1ccnc(NC(=O)CCC(=O)N(CC(=O)NCc2ccccc2)Cc2cccs2)c1 returned Insulin prom act 139.
For COc1ccc(N2CCN(S(=O)(=O)c3cccs3)CC2)cc1 the results were Insulin prom act 500*.
`O=C1CCC([N+](=O)[O-])C(c2ccccc2Cl)N1` (centres undefined) gave Insulin prom act 79*.
For COc1ccccc1NC(=S)NNC(=O)c1ccccc1Br the results were Insulin prom act 10.
Screening Clc1ccccc1N=C1NN=C(c2cccs2)CS1 returned Insulin prom act -7.
Screening COCCNC(=O)/C(C#N)=C/c1ccc(OCC(=O)NC2CCCCC2)cc1 returned Insulin prom act 129.
Screening CC(C)OP(=O)(OC(C)C)C(C)NC(=O)Cc1ccccc1 (centres undefined) returned Insulin prom act -82.
For COc1ccc(CCNC(=O)CSc2ncn[nH]2)cc1 the results were Insulin prom act -86.
For COc1ccc(CCNC(=O)C2CCCN(c3nn4c(=O)cc(C)nc4s3)C2)cc1OC (centres undefined) the results were Insulin prom act 3.
For CCSc1ncnc2c1sc1nc3c(cc12)COC(C)(C)C3 the results were Insulin prom act 7.
`COc1cccc(N2CCN(C3CC(=O)N(c4cccc(Cl)c4)C3=O)CC2)c1` (centres undefined) gave Insulin prom act -4.
Screening CCCN1C(=O)c2cccc3c(N4CCCCC4)ccc(c23)C1=O returned Insulin prom act 245*.
For CN(C)C(=O)CN(c1ccc2c(c1)OCO2)S(C)(=O)=O the results were Insulin prom act -71.
Cc1cccc(NC(=O)c2cc3cc([N+](=O)[O-])ccc3s2)n1 was read as Insulin prom act -9.
`Cc1ccc(C(=O)NCc2n[nH]c(=S)n2-c2ccccc2)cc1[N+](=O)[O-]` gave Insulin prom act 8.
For COc1ccc(CC(=O)Nc2c3c(nn2-c2ccccc2C)CS(=O)C3)cc1 (centres undefined) the results were Insulin prom act 456*.
For CCOC(=O)COc1ccc(S(=O)(=O)Nc2ccc3c(c2)OCCO3)cc1 the results were Insulin prom act 460*.

From PubChem
